Measured values published in paper PMC10828771 (Haematologica, 2023).
Residues, ends and D or L forms follow the SMILES beside them. *: point of attachment. Cbz = O=C(OCc1ccccc1)*; CH2F = FC*

System: OPM-2 cells
Test: Apoptosis and necroptosis inhibition assays
Assay type: cell-based, human
In short: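 OPM-2 cells at 250,000 cells/mL pre-incubated 1 h at 37°C in medium containing pan-caspase inhibitor Z-VAD-FMK, necroptosis inhibitor necrostatin-1s, or DMSO. Washed (PBS for Z-VAD-FMK arm), then cultured 72 h with test compound or DMSO. Viability by Zombie-aqua staining and flow cytometry. Z-VAD-FMK arm: mean ± SD of 3 independent experiments.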

SMILES	effect of pretreatment on OSU-13-mediated cell death (100 μM necrostatin-1s 1 h, then 1 μM OSU-13 72 h)	decrease of OSU-13-mediated cell death by pretreatment (100 mM Z-VAD-FMK 1 h, then 1 mM OSU-13 72 h) [%]
CN1C(=O)NC(Cc2c[nH]c3c(Cl)cccc23)C1=O (centres unmarked) [Necrostatin-1s]	no measurable effect	
COC(=O)C[C@H](NC(=O)[C@H](C)NC(=O)[C@@H](NC(=O)OCc1ccccc1)C(C)C)C(=O)CF [Z-VAD-FMK] (Cbz-Val-Ala-Asp(OMe)-CH2F)		20±6.7
